Measurements as given in ChEMBL document CHEMBL1157537 (J Med Chem, 2008).
The source made the active and inactive calls. The calls are words filed in the database; no cut-off is given here.

Key:
Progesterone receptor [1] = biological target: T1, Progesterone receptor (Homo sapiens, UniProt P06401); test: Agonist activity at human progesterone receptor; type: functional
T1 sequence (P06401 whole entry): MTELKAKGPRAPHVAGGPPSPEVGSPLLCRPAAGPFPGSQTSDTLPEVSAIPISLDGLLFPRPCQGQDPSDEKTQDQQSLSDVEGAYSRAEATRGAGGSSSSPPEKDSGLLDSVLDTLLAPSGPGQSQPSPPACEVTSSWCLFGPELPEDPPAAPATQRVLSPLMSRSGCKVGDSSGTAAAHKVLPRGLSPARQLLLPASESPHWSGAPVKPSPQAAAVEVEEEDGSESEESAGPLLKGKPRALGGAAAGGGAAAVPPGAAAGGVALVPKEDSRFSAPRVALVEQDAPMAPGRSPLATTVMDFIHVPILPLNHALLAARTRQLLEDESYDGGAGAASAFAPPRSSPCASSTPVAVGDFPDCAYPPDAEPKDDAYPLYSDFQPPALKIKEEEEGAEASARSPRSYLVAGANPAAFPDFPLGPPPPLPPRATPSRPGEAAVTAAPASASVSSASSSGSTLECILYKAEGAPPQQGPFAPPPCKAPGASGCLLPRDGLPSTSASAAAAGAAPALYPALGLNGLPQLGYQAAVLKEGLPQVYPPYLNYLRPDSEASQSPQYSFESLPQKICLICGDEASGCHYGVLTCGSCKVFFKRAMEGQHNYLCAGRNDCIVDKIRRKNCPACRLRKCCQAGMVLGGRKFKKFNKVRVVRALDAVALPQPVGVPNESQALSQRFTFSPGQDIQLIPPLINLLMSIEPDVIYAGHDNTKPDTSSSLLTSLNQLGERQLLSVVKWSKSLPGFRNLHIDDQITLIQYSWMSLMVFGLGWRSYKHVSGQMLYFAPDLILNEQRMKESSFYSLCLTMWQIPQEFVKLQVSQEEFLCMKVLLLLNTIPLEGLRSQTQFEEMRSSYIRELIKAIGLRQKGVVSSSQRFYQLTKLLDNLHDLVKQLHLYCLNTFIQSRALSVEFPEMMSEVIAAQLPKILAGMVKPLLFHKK

Progesterone receptor [2] = biological target: T1, Progesterone receptor; test: Binding affinity at human progesterone receptor
[3] = biological target: T2, Progesterone receptor (Homo sapiens) (UniProt P06401); test: Agonist activity at human progesterone receptor relative to progesterone; type: functional
T2 sequence (whole entry): T1 sequence (P06401 whole entry)

[4] = biological target: T2, Progesterone receptor (Homo sapiens); test: Agonist activity at human progesterone receptor in human T47D cells assessed as alkaline phosphatase activity relative to progesterone; type: functional, cell-based
Progesterone receptor [5] = biological target: T1, Progesterone receptor; test: Agonist activity at human progesterone receptor in human T47D cells assessed as alkaline phosphatase activity; type: functional, cell-based
Rattus norvegicus [6] = species: Rattus norvegicus; test: Progestational activity in estrone-treated ovariectomized rat assessed as effect on uterine epithelial cell height; type: functional, organism-based
Summary of the method: (§1)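 Ovariectomized rats were treated with estrone, alone or combined with test progestin, and compared with vehicle and estrone-only groups. Endpoints were uterine epithelial cell height, vaginal epithelial thickness and mammary alveolar bud proliferation.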

Rattus norvegicus [7] = species: Rattus norvegicus; test: Progestational activity in estrone-treated ovariectomized rat assessed as effect on vaginal epithelial thickness; type: functional, organism-based; summary of the method: as §1
Rattus norvegicus [8] = species: Rattus norvegicus; test: Progestational activity in estrone-treated ovariectomized rat assessed as reduction of breast alveolar bud proliferation; type: functional, organism-based; summary of the method: as §1
Rattus norvegicus [9] = species: Rattus norvegicus; test: Progestational activity in estrone-treated ovariectomized rat assessed as inhibition of medroxyprogesterone acetate-induced effect on uterine epithelial cell height; type: functional, organism-based
Summary of the method: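 Antagonist mode of the estrone-treated ovariectomized rat multi-endpoint model: compound was combined with MPA plus estrone, with vehicle and estrone-only groups. Endpoints were uterine epithelial cell height, vaginal epithelial thickness and mammary alveolar bud proliferation.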

[10] = biological target: T3, Mineralocorticoid receptor (Homo sapiens, UniProt P08235); test: Antagonist activity at human mineralocorticoid receptor; type: functional
T3 sequence (P08235 whole entry): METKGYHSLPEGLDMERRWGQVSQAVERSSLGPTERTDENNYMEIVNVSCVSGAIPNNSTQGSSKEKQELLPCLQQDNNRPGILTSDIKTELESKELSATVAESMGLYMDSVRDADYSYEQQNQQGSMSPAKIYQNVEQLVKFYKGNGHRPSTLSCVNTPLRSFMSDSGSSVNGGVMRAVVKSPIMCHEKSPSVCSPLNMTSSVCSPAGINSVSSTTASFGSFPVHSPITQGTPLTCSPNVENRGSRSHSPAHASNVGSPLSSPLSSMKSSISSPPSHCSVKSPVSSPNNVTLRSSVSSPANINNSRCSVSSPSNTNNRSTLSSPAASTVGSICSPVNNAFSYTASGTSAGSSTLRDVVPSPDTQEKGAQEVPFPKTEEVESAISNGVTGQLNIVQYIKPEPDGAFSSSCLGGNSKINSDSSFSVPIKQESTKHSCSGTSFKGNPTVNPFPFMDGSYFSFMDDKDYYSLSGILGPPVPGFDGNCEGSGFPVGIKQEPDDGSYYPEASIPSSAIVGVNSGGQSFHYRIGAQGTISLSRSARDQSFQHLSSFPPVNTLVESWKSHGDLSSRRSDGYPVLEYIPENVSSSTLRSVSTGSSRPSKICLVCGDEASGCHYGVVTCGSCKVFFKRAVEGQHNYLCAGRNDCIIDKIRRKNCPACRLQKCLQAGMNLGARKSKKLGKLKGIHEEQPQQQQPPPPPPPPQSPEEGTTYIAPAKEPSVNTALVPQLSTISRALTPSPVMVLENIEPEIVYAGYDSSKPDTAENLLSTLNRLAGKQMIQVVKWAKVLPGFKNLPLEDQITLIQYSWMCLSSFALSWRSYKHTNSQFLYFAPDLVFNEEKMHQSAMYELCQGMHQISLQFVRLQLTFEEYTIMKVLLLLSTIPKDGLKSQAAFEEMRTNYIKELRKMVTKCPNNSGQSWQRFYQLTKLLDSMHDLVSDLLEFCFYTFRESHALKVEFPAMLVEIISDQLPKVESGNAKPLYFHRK

Androgen receptor = biological target: T4, Androgen receptor (Homo sapiens, UniProt P10275); test: Agonist activity at human androgen receptor; type: functional
T4 sequence (P10275 whole entry): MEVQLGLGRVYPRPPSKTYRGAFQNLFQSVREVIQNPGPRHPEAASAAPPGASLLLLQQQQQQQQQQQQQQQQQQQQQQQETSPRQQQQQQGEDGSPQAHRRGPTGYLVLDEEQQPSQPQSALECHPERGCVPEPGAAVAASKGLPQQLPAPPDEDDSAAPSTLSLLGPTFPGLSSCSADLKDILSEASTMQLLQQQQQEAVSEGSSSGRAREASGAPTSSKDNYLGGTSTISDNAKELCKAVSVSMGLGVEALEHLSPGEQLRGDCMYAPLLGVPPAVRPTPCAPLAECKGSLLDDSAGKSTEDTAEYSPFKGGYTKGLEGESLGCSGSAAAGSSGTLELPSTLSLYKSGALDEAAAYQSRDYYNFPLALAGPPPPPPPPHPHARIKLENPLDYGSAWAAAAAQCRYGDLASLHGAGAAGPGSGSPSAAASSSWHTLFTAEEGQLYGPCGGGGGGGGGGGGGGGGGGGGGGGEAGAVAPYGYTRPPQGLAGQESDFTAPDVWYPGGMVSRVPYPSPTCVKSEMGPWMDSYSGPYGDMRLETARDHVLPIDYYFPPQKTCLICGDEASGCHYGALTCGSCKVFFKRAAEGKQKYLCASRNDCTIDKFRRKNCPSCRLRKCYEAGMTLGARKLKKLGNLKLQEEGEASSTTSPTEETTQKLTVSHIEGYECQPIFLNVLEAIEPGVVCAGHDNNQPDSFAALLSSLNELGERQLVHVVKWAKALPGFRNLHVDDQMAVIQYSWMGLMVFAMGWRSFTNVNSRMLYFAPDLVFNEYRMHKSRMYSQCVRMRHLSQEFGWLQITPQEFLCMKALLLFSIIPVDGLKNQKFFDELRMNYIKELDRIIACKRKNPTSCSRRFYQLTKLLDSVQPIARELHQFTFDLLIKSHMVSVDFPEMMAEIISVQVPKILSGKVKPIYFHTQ

Glucocorticoid receptor = biological target: T5, Glucocorticoid receptor (Homo sapiens, UniProt P04150); test: Antagonist activity at human glucocorticoid receptor; type: functional
T5 sequence (P04150 whole entry): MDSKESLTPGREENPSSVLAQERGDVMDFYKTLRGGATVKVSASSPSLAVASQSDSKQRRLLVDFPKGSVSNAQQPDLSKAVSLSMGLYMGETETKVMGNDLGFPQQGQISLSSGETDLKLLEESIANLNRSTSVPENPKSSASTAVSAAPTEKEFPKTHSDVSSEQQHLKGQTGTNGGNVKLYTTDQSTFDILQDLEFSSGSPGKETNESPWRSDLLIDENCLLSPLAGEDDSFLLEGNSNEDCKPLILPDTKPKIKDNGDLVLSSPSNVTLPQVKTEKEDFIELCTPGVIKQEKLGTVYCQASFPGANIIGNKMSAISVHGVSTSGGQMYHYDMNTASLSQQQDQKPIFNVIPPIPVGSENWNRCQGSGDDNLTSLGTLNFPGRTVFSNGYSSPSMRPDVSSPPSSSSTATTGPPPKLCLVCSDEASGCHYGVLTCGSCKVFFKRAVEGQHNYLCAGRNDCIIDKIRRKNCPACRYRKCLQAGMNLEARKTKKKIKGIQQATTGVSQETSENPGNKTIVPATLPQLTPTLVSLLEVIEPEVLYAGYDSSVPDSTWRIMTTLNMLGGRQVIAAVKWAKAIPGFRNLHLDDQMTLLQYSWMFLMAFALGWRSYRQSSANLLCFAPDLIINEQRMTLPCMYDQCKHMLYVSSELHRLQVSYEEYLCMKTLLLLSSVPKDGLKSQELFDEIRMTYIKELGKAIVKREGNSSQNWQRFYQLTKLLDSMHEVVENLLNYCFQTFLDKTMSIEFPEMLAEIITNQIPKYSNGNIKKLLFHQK

SMILES	EC50 (Progesterone receptor [1]) [µM]	Efficacy [3] [%]	Efficacy [4] [%]	EC50 (Progesterone receptor [5]) [µM]	further results
CC1=CC(C)(C)Nc2ccc3c(c21)[C@H]([C@H]1CCC[C@@]2(C)O[C@@H]12)Oc1c(F)cc(F)cc1-3	0.0004	177	59	0.0028	Ki (Progesterone receptor [2]): 0.0012 µM
CC1=C[C@@H]([C@@H]2Oc3c(F)cc(F)cc3-c3ccc4c(c32)C(C)=CC(C)(C)N4)CCC1 (racemic)	–	162	–	–	–
CC(=O)O[C@]1(C(C)=O)CC[C@H]2[C@@H]3C[C@H](C)C4=CC(=O)CC[C@]4(C)[C@H]3CC[C@@]21C	–	98	98	–	Activity (Rattus norvegicus [6]): Active; Activity (Rattus norvegicus [7]): Active; Activity (Rattus norvegicus [8]): Active
C[C@@H]1C[C@@H]2C(=C3CCC(=O)C=C31)[C@@H](c1ccc(N(C)C)cc1)C[C@@]1(C)[C@H]2CC[C@@]12CCCO2	–	–	–	–	Activity (Rattus norvegicus [9]): Active
CC1=C[C@@H]([C@@H]2Oc3c(F)cc(F)cc3-c3ccc4c(c32)C(C)=CC(C)(C)N4)CCC1 (stereo in doubt; (-)-5c)	–	–	–	–	IC50 [10]: 1.35 µM; EC50 (Androgen receptor): 1.8 µM; IC50 (Glucocorticoid receptor): 0.034 µM
CC1=CC(C)(C)Nc2ccc3c(c21)[C@H]([C@@H]1C=CCCC1)Oc1c(F)cc(F)cc1-3 (racemic)	0.0034	171	66	0.027	Ki (Progesterone receptor [2]): 0.0048 µM

Continued, in another order:

EC50 (Progesterone receptor [1]) [µM]	Efficacy [3] [%]	Efficacy [4] [%]	EC50 (Progesterone receptor [5]) [µM]	SMILES	further results
0.0107	97	66	0.096	CC1=CC(C)(C)Nc2ccc3c(c21)[C@H]([C@H]1CCCC(C)=C1C)Oc1c(F)cc(F)cc1-3 (racemic)	–
–	100	63	–	CC1=C[C@H]([C@@H]2Oc3c(F)cc(F)cc3-c3ccc4c(c32)C(C)=CC(C)(C)N4)CCC1 (racemic)	–
–	11	–	–	CC1=C[C@@H]([C@@H]2Oc3c(F)cc(F)cc3-c3ccc4c(c32)C(C)=CC(C)(C)N4)CCC1 (stereo in doubt; (+)-5d)	–
